How the values were obtained:
[1] = Antitumor activity against mouse Gardner lymphosarcoma allografted in C3H mouse assessed as tumor growth inhibition at 0.10 mg/kg, ip administered daily for 8 to 10 days; type: functional; details: route intraperitoneal, read-out: TGI
Procedure, shortened: (§1)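 Gardner lymphosarcoma in C3H mice; sulfate salts unless noted, given ip daily for 8–10 days, treatment starting 8 days after tumor implantation. Tumor growth inhibition scored as –, 0–25%; +, 26–50%; ++, 51–75%; +++, 76–100%; T, lethal to ≥5 of 10 animals per group. Average of one or more tests.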

[2] = tested on: Mus musculus; assay: Toxicity in C3H mouse allografted with mouse Gardner lymphosarcoma assessed as lethality at 0.20 mg/kg, ip administered daily for 8 to 10 days; type: organism-based; parameters: dose 0.2 mg/kg, route intraperitoneal; details: in vivo, 0.2 mg/kg
Procedure, shortened: (§2)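 Tumor-bearing mice given sulfate salts ip daily for 8–10 days; values are the average of one or more tests. Toxic means lethal to ≥5 of 10 animals per group.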

[3] = tested on: Mus musculus; assay: Toxicity in C3H mouse allografted with mouse Gardner lymphosarcoma assessed as lethality at 0.40 mg/kg, ip administered daily for 8 to 10 days; type: organism-based; parameters: dose 0.4 mg/kg, route intraperitoneal; details: in vivo, 0.4 mg/kg; procedure, shortened: as §2
[4] = Antitumor activity against mouse Ridgway osteogenic sarcoma allografted in AKR mouse assessed as tumor growth inhibition at 0.05 mg/kg, ip administered daily for 8 to 10 days compound treatment commenced 8 days after tumor implantation; type: functional; details: route intraperitoneal, read-out: TGI
[5] = Antitumor activity against mouse Ridgway osteogenic sarcoma allografted in AKR mouse assessed as tumor growth inhibition at 0.10 mg/kg, ip administered daily for 8 to 10 days compound treatment commenced 8 days after tumor implantation; type: functional; details: route intraperitoneal, read-out: TGI
[6] = tested on: Mus musculus; assay: Toxicity in AKR mouse allografted with mouse Ridgway osteogenic sarcoma assessed as lethality at 0.20 mg/kg, ip administered daily for 8 to 10 days compound treatment commenced 8 days after tumor implantation; type: organism-based; parameters: dose 0.2 mg/kg, route intraperitoneal; details: in vivo, 0.2 mg/kg; procedure, shortened: as §2
[7] = tested on: Mus musculus; assay: Toxicity in AKR mouse allografted with mouse Ridgway osteogenic sarcoma assessed as lethality at 0.40 mg/kg, ip administered daily for 8 to 10 days compound treatment commenced 8 days after tumor implantation; type: organism-based; parameters: dose 0.4 mg/kg, route intraperitoneal; details: in vivo, 0.4 mg/kg; procedure, shortened: as §2
[8] = Antitumor activity against mouse Gardner lymphosarcoma allografted in C3H mouse assessed as tumor growth inhibition at 0.20 mg/kg, ip administered daily for 8 to 10 days; type: functional; details: route intraperitoneal, read-out: TGI; procedure, shortened: as §1
[9] = Antitumor activity against mouse Gardner lymphosarcoma allografted in C3H mouse assessed as tumor growth inhibition at 0.40 mg/kg, ip administered daily for 8 to 10 days; type: functional; details: route intraperitoneal, read-out: TGI; procedure, shortened: as §1
[10] = Antitumor activity against mouse Ridgway osteogenic sarcoma allografted in AKR mouse assessed as tumor growth inhibition at 0.30 mg/kg, ip administered daily for 8 to 10 days compound treatment commenced 8 days after tumor implantation; type: functional; details: route intraperitoneal, read-out: TGI
[11] = Dissociation constant, pKa of the compound; type: physicochemical
Procedure, shortened: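 Electrometric titration in 66% aqueous DMF.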

[12] = Antitumor activity against mouse Gardner lymphosarcoma allografted in C3H mouse assessed as tumor growth inhibition at 0.5 mg/kg, ip administered daily for 8 to 10 days; type: functional; details: route intraperitoneal, read-out: TGI; procedure, shortened: as §1
[13] = Antitumor activity against mouse Gardner lymphosarcoma allografted in C3H mouse assessed as tumor growth inhibition at 0.25 mg/kg, ip administered daily for 8 to 10 days; type: functional; details: route intraperitoneal, read-out: TGI; procedure, shortened: as §1
[14] = Antitumor activity against mouse Gardner lymphosarcoma allografted in C3H mouse assessed as tumor growth inhibition at 0.125 mg/kg, ip administered daily for 8 to 10 days; type: functional; details: route intraperitoneal, read-out: TGI; procedure, shortened: as §1
[15] = Antitumor activity against mouse Ridgway osteogenic sarcoma allografted in AKR mouse assessed as tumor growth inhibition at 0.20 mg/kg, ip administered daily for 8 to 10 days compound treatment commenced 8 days after tumor implantation; type: functional; details: route intraperitoneal, read-out: TGI
[16] = Antitumor activity against mouse Ridgway osteogenic sarcoma allografted in AKR mouse assessed as tumor growth inhibition at 0.40 mg/kg, ip administered daily for 8 to 10 days compound treatment commenced 8 days after tumor implantation; type: functional; details: route intraperitoneal, read-out: TGI
[17] = Antitumor activity against mouse Gardner lymphosarcoma allografted in C3H mouse assessed as tumor growth inhibition at 0.05 mg/kg, ip administered daily for 8 to 10 days; type: functional; details: route intraperitoneal, read-out: TGI; procedure, shortened: as §1
[18] = tested on: B16; assay: Antitumor activity against mouse B16 cells allografted in C57BL/6 mouse assessed as prolongation of host survival at 0.60 mg/kg, ip administered on days 1,5 and 9; type: functional; details: route intraperitoneal
Procedure, shortened: (§3)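 B16 melanoma cells (10⁶ inoculum) implanted ip in C57BL/6 mice; groups of 10. Sulfate salts unless noted, given ip on days 1, 5 and 9. Single test. Survival prolongation is expressed as percent versus controls, with survivors counted on day 60. Toxic means deaths of ≥5 of 10 animals before the first control death.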

[19] = tested on: B16; assay: Antitumor activity against mouse B16 cells allografted in C57BL/6 mouse assessed as prolongation of host survival at 0.90 mg/kg, ip administered on days 1,5 and 9; type: functional; details: route intraperitoneal; procedure, shortened: as §3
[20] = tested on: B16; assay: Antitumor activity against mouse B16 cells allografted in C57BL/6 mouse assessed as prolongation of host survival at 1.20 mg/kg, ip administered on days 1,5 and 9; type: functional; details: route intraperitoneal; procedure, shortened: as §3
[21] = Antitumor activity against mouse P1534 cells allografted in DBA2 mouse assessed as tumor growth inhibition at 0.10 mg/kg, ip administered daily for 8 to 10 days; type: functional; details: route intraperitoneal, read-out: TGI
Procedure, shortened: (§4)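 P1534(J) leukemia implanted sc in DBA2 mice; sulfate salts dosed ip daily for 8–10 days. Growth inhibition scored –, 0–25%; +, 26–50%; ++, 51–75%; +++, 76–100%; T, lethal to ≥5 of 10 animals per group. Average of one or more tests.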

[22] = Toxicity in iv dosed mouse assessed as lethality; type: organism-based; details: in vivo
[23] = tested on: CHO; assay: Mitotic arrest in CHO cells assessed as increase in cell accumulation at 0.2 ug/ml; type: functional, Cricetulus griseus
Procedure, shortened: (§5)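 Chinese hamster ovary cells in tissue culture, scored for mitotic arrest as increase in cells in mitotic arrest over control: +++, 40–50%; ++, 15–40%; +, 10–15%; ±, 7–10%; –, 3–7%. Cytotoxicity noted separately.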

[24] = tested on: CHO; assay: Mitotic arrest in CHO cells assessed as increase in cell accumulation at 0.02 ug/ml; type: functional, Cricetulus griseus; procedure, shortened: as §5
[25] = tested on: CHO; assay: Mitotic arrest in CHO cells assessed as increase in cell accumulation at 0.002 ug/ml; type: functional, Cricetulus griseus; procedure, shortened: as §5
[26] = Antitumor activity against mouse P1534 cells allografted in DBA2 mouse assessed as tumor growth inhibition at 0.20 mg/kg, ip administered daily for 8 to 10 days; type: functional; details: route intraperitoneal, read-out: TGI; procedure, shortened: as §4
[27] = Antitumor activity against mouse P1534 cells allografted in DBA2 mouse assessed as tumor growth inhibition at 0.40 mg/kg, ip administered daily for 8 to 10 days; type: functional; details: route intraperitoneal, read-out: TGI; procedure, shortened: as §4
[28] = tested on: Mus musculus; assay: Toxicity in C57BL/6 mouse allografted with mouse B16 cells assessed as animal death at 0.60 mg/kg, ip administered on days 1,5 and 9; type: organism-based; parameters: dose 0.6 mg/kg, route intraperitoneal; details: in vivo, 0.6 mg/kg; procedure, shortened: as §3
[29] = tested on: Mus musculus; assay: Toxicity in C57BL/6 mouse allografted with mouse B16 cells assessed as animal death at 0.90 mg/kg, ip administered on days 1,5 and 9; type: organism-based; parameters: dose 0.9 mg/kg, route intraperitoneal; details: in vivo, 0.9 mg/kg; procedure, shortened: as §3
[30] = tested on: Mus musculus; assay: Toxicity in C57BL/6 mouse allografted with mouse B16 cells assessed as animal death at 1.20 mg/kg, ip administered on days 1,5 and 9; type: organism-based; parameters: dose 1.2 mg/kg, route intraperitoneal; details: in vivo, 1.2 mg/kg; procedure, shortened: as §3

| SMILES | inhibition in vivo at 0.1 mg/kg [1] | inhibition in vivo at 0.05 mg/kg [4] | inhibition in vivo at 0.1 mg/kg [5] | inhibition in vivo at 0.2 mg/kg [8] | inhibition in vivo at 0.4 mg/kg [9] | inhibition in vivo at 0.2 mg/kg [15] | inhibition in vivo at 0.4 mg/kg [16] | further results |
| --- | --- | --- | --- | --- | --- | --- | --- | --- |
| CC[C@]1(O)C[C@H]2CN(CCc3c([nH]c4ccccc34)[C@@](C(=O)OC)(c3cc4c(cc3OC)N(C)[C@H]3[C@@](O)(C(=O)NC(C)C)[C@H](O)[C@]5(CC)C=CCN6CC[C@]43[C@@H]65)C2)C1.O=S(=O)(O)O | 0% | 0% | 76% |  |  |  |  | Activity [2]: Toxic; Activity [3]: Toxic; Activity [6]: Toxic; Activity [7]: Toxic |
| CC[C@]1(O)C[C@H]2CN(CCc3c([nH]c4ccccc34)[C@@](C(=O)OC)(c3cc4c(cc3OC)N(C)[C@H]3[C@@](O)(C(=O)NCCN)[C@H](O)[C@]5(CC)C=CCN6CC[C@]43[C@@H]65)C2)C1 |  |  | 0% | 0% | 0% |  |  | inhibition in vivo at 0.3 mg/kg [10]: 0%; pKa [11]: 9.48 |
| CC[C@]1(O)C[C@H]2CN(CCc3c([nH]c4ccccc34)[C@@](C(=O)OC)(c3cc4c(cc3OC)N(C)[C@H]3[C@@](O)(C(=O)NCCNC(C)=O)[C@H](O)[C@]5(CC)C=CCN6CC[C@]43[C@@H]65)C2)C1 | 76% |  |  | 76% | 76% |  |  | inhibition in vivo at 0.5 mg/kg [12]: 76%; inhibition in vivo at 0.25 mg/kg [13]: 76%; inhibition in vivo at 0.125 mg/kg [14]: 51% |
| CC[C@]1(O)C[C@H]2CN(CCc3c([nH]c4ccccc34)[C@@](C(=O)OC)(c3cc4c(cc3OC)N(C)[C@H]3[C@@](O)(C(=O)NCCN(C)C)[C@H](O)[C@]5(CC)C=CCN6CC[C@]43[C@@H]65)C2)C1 |  |  |  | 0% | 0% | 0% | 51% | pKa [11]: 8.5 |
| CC[C@]1(O)C[C@H]2CN(CCc3c([nH]c4ccccc34)[C@@](C(=O)OC)(c3cc4c(cc3OC)N(C)[C@H]3[C@@](O)(C(=O)NCCO)[C@H](O)[C@]5(CC)C=CCN6CC[C@]43[C@@H]65)C2)C1.O=S(=O)(O)O | 76% | 51% | 76% | 76% | 76% | 76% | 76% | inhibition in vivo at 0.05 mg/kg [17]: 76%; survival at 0.6 mg/kg [18]: 51%; survival at 0.9 mg/kg [19]: 97%; survival at 1.2 mg/kg [20]: 93%; inhibition in vivo at 0.1 mg/kg [21]: 51%; LD50 [22]: 4.4 mg/kg; Activity [23]: 15%; Activity [24]: 15%; Activity [25]: 3% |
| CC[C@]1(O)C[C@H]2CN(CCc3c([nH]c4ccccc34)[C@@](C(=O)OC)(c3cc4c(cc3OC)N(C)[C@H]3[C@@](O)(C(=O)NCCCO)[C@H](O)[C@]5(CC)C=CCN6CC[C@]43[C@@H]65)C2)C1 |  | 26% | 76% | 51% | 76% | 76% | 76% | inhibition in vivo at 0.2 mg/kg [26]: 76%; inhibition in vivo at 0.4 mg/kg [27]: 76% |
| CC[C@]1(O)C[C@H]2CN(CCc3c([nH]c4ccccc34)[C@@](C(=O)OC)(c3cc4c(cc3OC)N(C)[C@H]3[C@@](O)(C(=O)NCCOC)[C@H](O)[C@]5(CC)C=CCN6CC[C@]43[C@@H]65)C2)C1.O=S(=O)(O)O | 0% |  |  | 0% |  |  |  | Activity [28]: Toxic; Activity [29]: Toxic; Activity [30]: Toxic |
| CC[C@]1(O)C[C@H]2CN(CCc3c([nH]c4ccccc34)[C@@](C(=O)OC)(c3cc4c(cc3OC)N(C)[C@H]3[C@@](O)(C(=O)NCCNC(C)=O)[C@H](OC(C)=O)[C@]5(CC)C=CCN6CC[C@]43[C@@H]65)C2)C1 |  |  |  |  |  |  |  | inhibition in vivo at 0.5 mg/kg [12]: 76%; inhibition in vivo at 0.25 mg/kg [13]: 51%; inhibition in vivo at 0.125 mg/kg [14]: 0% |

Source: ChEMBL document CHEMBL3227917, “Structure-activity relationships of dimeric Catharanthus alkaloids. 2. Experimental antitumor activities of N-substituted deacetylvinblastine amide (vindesine) sulfates” (J Med Chem, 1979)
